Reference: PMC5161678 (Clinical cancer research : an official journal of the …, 2016)

How the values were obtained:
CSF-1R [1] = conditions: CSF-1R in vitro; cited from earlier work
CD5+CD19+ CLL B-cells = test: CLL B-cell viability by Annexin V/PI staining in NLC cocultures; assay type: cell-based, human; conditions: for CLL viability: long-term NLC/CLL cocultures, ruxolitinib 5 μM, fedratinib 5 μM, pacritinib 1 μM
[2] = in vivo; cited from earlier work
nurse-like cells (NLC) = test: NLC generation and survival in CLL patient PBMC cultures; assay type: cell-based, human; conditions: pacritinib 1 μM; for NLC survival: CLL PBMC cultured 7–10 days, ruxolitinib 5 μM; for NLC survival / intact NLC by morphology: fedratinib 5 μM; for intact NLC by morphology: established NLC cultures treated for 24 hours
Summary of the method: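 PBMC from CLL patients not on therapy were plated at 3–5 × 10^6 cells/mL in RPMI with 10% FBS at 37°C, 5% CO2 for 7–10 days, then given test compound or DMSO vehicle. NLC were counted by morphology in five high-power fields or as high forward/side-scatter events by flow cytometry. Viability was read by annexin V/PI. For some cultures, CLL cells were gently removed before treatment.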

CSF-1R [3] = biological target: T1, CSF-1R (Homo sapiens, UniProt P07333); test: CSF-1R phosphorylation sandwich ELISA in CSF-1 treated monocytes; assay type: cell-based; conditions: recombinant CSF-1 10 ng/mL, 5 minutes, fedratinib 5 μM, pacritinib 1 μM
T1 sequence (P07333 20-972): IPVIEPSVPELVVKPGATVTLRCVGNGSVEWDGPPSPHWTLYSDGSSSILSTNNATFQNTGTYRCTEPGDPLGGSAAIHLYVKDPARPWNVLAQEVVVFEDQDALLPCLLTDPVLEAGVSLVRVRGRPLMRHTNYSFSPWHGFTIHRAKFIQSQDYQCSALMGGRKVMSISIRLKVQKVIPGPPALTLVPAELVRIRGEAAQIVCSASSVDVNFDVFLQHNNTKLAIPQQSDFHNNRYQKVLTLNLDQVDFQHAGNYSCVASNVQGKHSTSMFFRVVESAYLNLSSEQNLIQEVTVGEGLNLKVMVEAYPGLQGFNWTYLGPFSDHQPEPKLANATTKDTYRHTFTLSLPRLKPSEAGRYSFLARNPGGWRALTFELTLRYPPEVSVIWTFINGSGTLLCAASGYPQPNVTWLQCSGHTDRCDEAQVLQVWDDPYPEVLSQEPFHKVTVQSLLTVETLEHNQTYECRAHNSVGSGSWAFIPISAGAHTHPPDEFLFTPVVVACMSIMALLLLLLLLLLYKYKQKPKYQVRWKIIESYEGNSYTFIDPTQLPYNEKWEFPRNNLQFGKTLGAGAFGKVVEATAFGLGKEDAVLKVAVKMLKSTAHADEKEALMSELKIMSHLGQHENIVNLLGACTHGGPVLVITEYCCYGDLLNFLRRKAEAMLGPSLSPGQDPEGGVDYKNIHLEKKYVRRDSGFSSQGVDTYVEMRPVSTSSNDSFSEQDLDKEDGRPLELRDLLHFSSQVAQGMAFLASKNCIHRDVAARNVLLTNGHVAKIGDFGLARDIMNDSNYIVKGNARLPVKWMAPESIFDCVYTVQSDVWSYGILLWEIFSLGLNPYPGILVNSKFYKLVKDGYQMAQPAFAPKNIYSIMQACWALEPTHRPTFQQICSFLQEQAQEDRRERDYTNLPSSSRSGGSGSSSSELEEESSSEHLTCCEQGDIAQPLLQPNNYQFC

CSF-1R [4] = biological target: T1, CSF-1R; test: in vitro radiometric kinase assay; assay type: biochemical
[5] = test system: monocyte-derived macrophages; test: monocyte and monocyte-derived macrophage viability; assay type: cell-based, human
ERK and AKT = ERK and AKT phosphorylation in CSF-1 treated monocytes; assay type: cell-based, human; conditions: pacritinib
Summary of the method: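 Healthy-donor monocytes were CD14 bead-selected from PBMC, cultured overnight, then stimulated 5 min with recombinant human CSF-1 (10 ng/mL) plus test compound or DMSO vehicle. Lysis buffer: Tris pH 7.5, EDTA, NaCl, NP-40, deoxycholate, SDS and protease/phosphatase inhibitors. SDS-PAGE on 5–12% gradient gels, PVDF transfer, 1 h milk block. Probed for total and pT308/pS473 AKT, and total and pT202/Y204 ERK1/2.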

lymphoma = conditions: cited from earlier work

IC50 (CSF-1R [4]) | IC50 (in words) (CSF-1R [4]; CSF-1R) | SMILES | IC50 (CSF-1R [1]) | CLL viability (CD5+CD19+ CLL B-cells) | clinically achievable concentrations [2] | NLC survival (nurse-like cells (NLC)) | intact NLC by morphology (nurse-like cells (NLC)) | total CSF-1R phosphorylation (CSF-1R [3]) | monocyte and monocyte-derived macrophage viability ([5]; CSF-1-treated monocytes, clinically achievable concentrations) | signs of apoptotic cell death ([5]; pacritinib-treated macrophages) | downstream phosphorylation of ERK and AKT (ERK and AKT) | tolerability (lymphoma; patients with lymphoma) | clinical activity (lymphoma; various NHL, including CLL) | induction of apoptosis in CLL samples (CD5+CD19+ CLL B-cells; paired CLL samples, ibrutinib 1 uM or pacritinib 1 uM) | viable NLC by annexin V/PI staining (nurse-like cells (NLC); CLL cells removed from established NLC cultures, 24 hours)
– | – | Cc1cnc(Nc2ccc(OCCN3CCCC3)cc2)nc1Nc1cccc(S(=O)(=O)NC(C)(C)C)c1 [fedratinib] | > 1 µM | significantly reduced | 1 to 5 µM | significant, and near total, loss | rarely observed | significantly reduced | – | – | – | – | – | – | –
< 0.05 µM | low nanomolar range | C1=C/COCc2cc(ccc2OCCN2CCCC2)Nc2nccc(n2)-c2cccc(c2)COC/1 [pacritinib] | – | significantly reduced | – | significant, and near total, loss | rarely observed | significantly reduced | significantly impaired | caspase 3 activation, loss of mitochondrial membrane potential, and changes in cell morphology | significantly impaired | well tolerated | clinical activity | significant increase | viable NLC were no longer identified
– | – | N#CC[C@H](C1CCCC1)n1cc(-c2ncnc3[nH]ccc23)cn1 [ruxolitinib] | ~1 µM | – | – | modest | – | – | – | – | – | – | – | – | –
